Published values collected from several papers.
Each line is one published result; the experiments were not run side by side. pEC50, pIC50: −log10 of the molar value.

Compound | cell line | observed | technique | concentration | time | endpoint | result
CC[C@@H]1C=CC(=O)O[C@@H]1C[C@@H](O)[C@H](C)[C@H](O)[C@@H](C)Cc1ccc(F)cc1 | A2780 | cell growth or viability | MTT | – | 48 h | GI50 | 29.7 nM
S=C([S][Au-][P+](CCCCCC[P+]([Au-][S]C(=S)n1cccn1)(c1ccccc1)c1ccccc1)(c1ccccc1)c1ccccc1)n1cccn1 | TK-10 | cell growth or viability | – | – | – | GI50 | 11000 nM
C=CC(=O)Nc1cccc(Nc2nc(Nc3ccc(OCCOC)cc3)ncc2F)c1 | U2932 | cell growth or viability | – | – | 48 h | GI50 | 4300 nM
CC(C)C[C@H](NC(=O)[C@H](Cc1ccccc1)NC(=O)c1cnccn1)B(O)O | NCI-H1581 | cell growth or viability | ATP luminescence | – | – | pIC50 | 7.80
CC(C)(O)[C@H]1CC[C@H](Nc2ccc3ncc(-c4cccc(C(F)(F)F)c4)n3n2)CC1 | UMUC3 | colony formation | – | – | – | pEC50 | 5.66
Cc1nc2ccc(Br)cc2c(=O)n1/N=C/c1ccc(C(=O)O)cc1 | LoVo | cell growth or viability | LDH | 200 µg/mL | 24 h | viability | 61.9%
CC(C)c1cc(C(=O)N2Cc3ccccc3C2)c(O)c2c1C=CC2 | UMUC3 | cell growth or viability | ATP luminescence | – | 72 h | pIC50 | 4.23
COc1cccc(Oc2ccccc2NC(=O)CNC(=O)c2cccc3ccccc23)c1 | TK-10 | cell growth or viability | SRB | – | 48 h | GI50 | 1580 nM
Cc1c(NC(=O)c2ccc(C(C)(C)C)cc2)cccc1-c1cn(C)c(=O)c(Nc2ccc(C(=O)N3CCOCC3)cc2)n1 | U2932 | cell growth or viability | – | – | 48 h | GI50 | > 10000 nM
CC(C)c1cc(C(=O)N2Cc3ccccc3C2)c(O)c2c1C(=NO)CC2 | UMUC3 | cell growth or viability | ATP luminescence | – | 72 h | pIC50 | 4.29
COc1ccc(-c2ccc(-c3ccc(C(=N)N)nc3)s2)cc1 | TK-10 | cell growth or viability | – | – | – | GI50 | 1890 nM
Cn1c(=O)c(NN=C2C(=O)Nc3ccccc32)nc2ccccc21 | HT-29 | cell growth or viability | – | 30 µM | – | inhibition | 73%
Cc1c(CN(C)C(=O)/C=C/c2cnc3c(c2)CC(CCN)C(=O)N3)oc2ccccc12 (centres unmarked) | IMR-90 | cell growth or viability | resazurin | 30 µM | 72 h | inhibition | 12%
Cc1nc2ccc(Cl)cc2c(=O)n1NC(=O)CCl | LoVo | cell growth or viability | LDH | 200 µg/mL | 24 h | viability | 89.5%
COc1ccc(-c2nc(NN=C3C(=O)Nc4ccc(Br)cc43)c3ccccc3n2)cc1OC | HT-29 | cell growth or viability | – | 10 µM | – | inhibition | 70.8%
COc1cc(/C=N/n2c(C)nc3ccc(C)cc3c2=O)ccc1OCc1ccccc1 | LoVo | cell growth or viability | LDH | 200 µg/mL | 24 h | viability | 76.5%
Cc1ccc2c(c1)C(=NNc1nnc(Cc3ccccc3)c3ccccc13)C(=O)N2 | HT-29 | cell growth or viability | – | 30 µM | – | inhibition | 89.1%
